# Bioassay records: PubChem, several laboratories
# Most compounds without a hit are left out; they make up all but 7.6% or so of the library.
# D1 allo mod = allosteric modulators of human D1 dopamine receptor; HEK293 D1, CRE-luciferase, dopamine EC30 potentiation; actives deviate in either direction; B-score at 10 µM; 58,000 tested, 5.9% active;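 active = luminescence count or its row- and column-corrected plate score outside the 99.7% band of the plate's sample wells, on either side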
# Jurkat viability = cytotoxicity toward Jurkat cells; Jurkat E6.1 viability, ATP luminescence, 48 h; inhibition, % at 4 µM; 56,000 tested, 1.2% active;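 active = inhibition above the mean inhibition of all tested compounds plus 3 SD, cut at about 28% in these data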
# HEK293 NFkB inh = lowers PMA/ionomycin-induced NF-kB signal in HEK293 cells. HEK-293 NF-kB luciferase reporter, luminescence. inhibition, % at 3 µM. 62,000 tested, 0.21% active. AID 465;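 active = inhibition above the mean of all tested compounds plus 3 SD, cut at about 40% in these data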;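 also: 0% = stimulated DMSO wells and 100% = 10 µM reference inhibitor 5653914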
#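 System – HEK-293 cells with stable firefly luciferase reporter driven by four HIV NF-kB elements · Doses – one dose, 3 µM · Schedule – 1 h compound pre-incubation, 16 h PMA/ionomycin at 37 °C · Technique – luminescence from luciferase substrate reagent · Measure – percent inhibition normalized per plate to DMSO and reference-inhibitor controls · Replicates – tested once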
# M1 agonist = M1 muscarinic receptor agonism; CHO-M1 cells, Fluo-4 calcium fluorescence, agonist mode; stronger effect = higher value; B-score at 10 µM; 64,000 tested, 3% active; AID 626;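 active = fluorescence rise, raw or as B-score row- and column-corrected plate score, outside the 99.7% band of its plate's samples, either direction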
# M1 antag = M1 muscarinic receptor (rat) antagonism; P08482; B-score at 10 µM; AID 628; CHO-M1 cells, Fluo-4 calcium, ACh EC80 antagonist mode; stronger effect = lower value; 64,000 tested, 3.4% active;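 active = calcium fluorescence response, raw or row-and-column corrected B-score, differing from the plate sample mean either way at a set confidence level, mostly lower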
# Target sequence (P08482 whole entry, looked up): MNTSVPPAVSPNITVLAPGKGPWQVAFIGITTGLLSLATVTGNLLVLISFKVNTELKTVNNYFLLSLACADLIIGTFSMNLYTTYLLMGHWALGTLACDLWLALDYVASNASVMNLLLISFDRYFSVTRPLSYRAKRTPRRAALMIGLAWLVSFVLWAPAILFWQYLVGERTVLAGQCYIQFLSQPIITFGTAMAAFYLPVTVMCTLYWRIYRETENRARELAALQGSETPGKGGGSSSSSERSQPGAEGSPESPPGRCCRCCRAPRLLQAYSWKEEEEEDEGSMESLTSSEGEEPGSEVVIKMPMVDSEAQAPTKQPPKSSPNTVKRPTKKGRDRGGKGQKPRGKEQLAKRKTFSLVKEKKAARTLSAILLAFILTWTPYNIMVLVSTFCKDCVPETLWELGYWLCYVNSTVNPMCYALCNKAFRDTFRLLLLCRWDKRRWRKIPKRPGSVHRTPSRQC
# DAT uptake mod = human DAT dopamine uptake with cocaine, either direction; LLC-PK1 hDAT cells, [14C]-dopamine uptake with cocaine IC80; actives deviate in either direction; B-score at 10 µM; 110,000 tested, 1.3% active;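 active = Z score or B-score, a plate-position-corrected score, falls beyond the plate's 99.7% confidence bounds, in either direction; inactive = both scores lie inside the 99.7% bounds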;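 also: scored against the spread of the other compound wells on the same plate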
# Numbers without * were called inactive; . = no result given.
SMILES,D1 allo mod,Jurkat viability,HEK293 NFkB inh,M1 agonist,M1 antag,DAT uptake mod
CCOC(=O)Nc1cc(=O)c2ccccc2o1,-0.019,90*,12,0.15,-0.18,-0.74
CC1(C)Cc2c(c(N3CCOCC3)nc3sc(C(=O)N4CCCCC4)c(N)c23)CO1,0.44,3,0,0.71,0.24,0.49
CC(=O)Nc1ccc(C(=O)CSc2nnc(-c3ccc(O)cc3)n2CC2CCCO2)cc1 (stereo not drawn),0.57,5,11,-0.35,0.0029,-0.17
O=C1CCCC2=C1C(c1ccc(Cl)cc1)C1C(=O)c3ccccc3C1=N2 (stereo not drawn),.,.,.,.,.,2.6*
O=[N+]([O-])c1cccc(-c2nnn(C34CC5CC(CC(C5)C3)C4)n2)c1,.,.,.,.,.,0.054
Cc1ccsc1C(=O)Nc1nnc(-c2ccco2)o1,-0.72,89*,1,-0.36,0.85,0.4
O=C(c1ccco1)N1CCN(C(=O)c2cc(-c3ccncc3)nc3ccc(Br)cc23)CC1,-2.7,1,24,-0.082,-1,-2.7*
Cc1cc(C)cc(N(C(=O)c2ccc3c(c2)OCO3)C2C=CS(=O)(=O)C2)c1 (stereo not drawn),.,-3,6,-0.022,0.63,0.79
Cc1ccc(NC(=S)N2CCN(C3CCCCC3)CC2)cc1,.,.,.,.,.,-0.13
Cc1ccccc1-c1nc2ccccc2c(=O)n1/N=C/c1ccccc1[N+](=O)[O-],.,.,.,.,.,1.1*
O=C(OCc1ccc(Cl)cc1Cl)c1cccnc1Cl,.,.,.,.,.,-8.6*
CC(C)(C)c1cnnn1-c1ccc(C=O)cc1,.,.,.,.,.,-2.7*
COCC(=O)Nc1nc(-c2ccc(C)cc2)c(C)s1,.,.,.,.,.,-0.6
CCCCN(C)C(=O)CSc1nc(NCc2ccc(OC)cc2)c2ccccc2n1,.,.,.,.,.,2.5*
O=C(O)CCSc1nc2ccccc2s1,-6.5*,2,22,1.4,0.97,-0.29
COc1ccccc1NC(=O)Nc1ncccc1C,.,-2,12,-0.045,-0.33,.
CN(C)C(=O)c1cc([N+](=O)[O-])cc([N+](=O)[O-])c1N(C)C,.,.,.,.,.,-0.0094
COC(=O)c1ccc(CSc2ccc3nnc(-c4ccccn4)n3n2)o1,0.61,0,13,0.3,0.51,0.042
O=C(Oc1nsnc1N1CCOCC1)c1ccccc1,.,.,.,.,.,-0.057
CC1CCCN(c2nc3c(c(=O)[nH]c(=O)n3C)n2CCSc2nc3ccccc3o2)C1 (stereo not drawn),.,-3,9,-0.48,-0.63,0.25
COc1cccc(-c2nc(NCCN3CCOCC3)c3ccccc3n2)c1O,.,.,.,7.4,-1.9,-0.3
COc1nc(OC)nc(N2CCC(NC(=O)C(Cc3ccc(C(C)C)cc3)NC(C)=O)CC2)n1 (stereo not drawn),1.7,-3,14,-0.0031,0.75,1.2
COc1ccc(-c2nnc(SCC(=O)N3CCc4ccccc4C3)o2)cc1,2.2,-4,-2,-1.7,-1.5,3.2*
CCc1cc2c(cc3c(=O)n(CC(=O)NCCCN4CC(C)CC(C)C4)ncn32)s1 (stereo not drawn),.,.,.,.,.,0.57
CC(=O)N(CCCCN1C(=O)c2ccccc2C1=O)c1ccc(C)cc1,.,.,.,.,.,1
SMILES,D1 allo mod,Jurkat viability,HEK293 NFkB inh,M1 agonist,M1 antag,DAT uptake mod
Cc1nn(-c2ccccc2)c2sc(C(=O)OCN3C(=O)c4ccccc4C3=O)cc12,5.3*,-8,11,4.8,0.25,-0.017
O=C(NCCC1=CCCCC1)NC12CC3CC(CC(C3)C1)C2,.,.,.,.,.,0.15
CSCCC(NC(=O)c1ccoc1C)C(=O)O (stereo not drawn),.,.,.,.,.,-0.54
Cn1c(SCc2c(F)cccc2Cl)nnc1-c1cccs1,0.19,-2,-9,0.27,-1.3,2.3*
COCCSc1nnc(NC(=O)Cc2ccccc2OC)s1,-0.84,5,8,0.049,-0.84,0.44
COc1ccccc1N1CCN(CC(=O)Nc2cc(C)nn2-c2nc(C)cc(C)n2)CC1,4.8*,.,27,3.4*,-0.028,.
COc1ccccc1N1CCN(CC(O)c2ccc3cc[nH]c3c2)CC1 (stereo not drawn),-2.6*,4,14,-1.4,0.061,-1.2
COc1cc(C(Nc2ccccn2)c2ccc3ccc(C)nc3c2O)cc(OC)c1O (stereo not drawn),-0.86,71*,25,0.12,0.59,1.5
CCCCCCC(c1c(C)n(C)n(-c2ccccc2)c1=O)c1c(C)n(C)n(-c2ccccc2)c1=O,-0.63,0,12,0.79,0.35,3.2*
CC(=O)Oc1cccc(N2C(=O)C3C4C=CC(C4=C(C)C)C3C2=O)c1 (stereo not drawn),0.59,1,8,0.17,-0.59,-9*
CC(C)(C)N1C(=O)Cc2c1nc(N)c1c(N)nc(N3CCCCC3CO)c(C#N)c21 (stereo not drawn),-0.24,-12,0,4.8,-0.47,-4.2*
O=C(c1cc2ccccc2oc1=O)N1CCN(c2ncccn2)CC1,.,.,.,.,.,2.9*
CCOC(=O)CN1C(=O)N[C@@H](CCc2ccccc2)C(C(=O)OC)=C1C,.,.,.,.,.,-0.34
O=C(C[n+]1cc2ccccc2c2ccccc21)c1ccccc1,.,.,.,.,.,-0.26
O=C(c1cc(-c2ccc(O)cc2)on1)N1CCc2ccccc2C1,-0.69,45*,-5,-0.93,0.021,-0.82
CCOC(=O)c1c(C)[nH]c(C(=O)OCC(=O)Nc2ccc(OCC)cc2)c1C,.,.,.,.,.,-0.61
CCOC(=O)c1cc2c(=O)n3ccccc3nc2n(CC2CCCO2)c1=NC(C)=O (stereo not drawn),1.1,.,4,0.007,-0.22,0.12
O=C(Nc1ccc(CN2CCOCC2)cc1)c1ccccc1F,.,.,.,.,.,-1.2
CN1CCN(c2nc(-c3cccnc3)nc3ccccc23)CC1,.,5,6,0.001,-0.014,0.61
CCCc1cc(C(=O)NCCc2ccc(OC)c(OC)c2)no1,2.4,10,11,-0.64,0.32,0.066
CN(C)S(=O)(=O)N1CCN(C(=O)c2ccccc2)CC1,.,.,.,.,.,-4.5*
COc1ccc(-c2cc(-c3ccccc3)nc(N3CCCC3)n2)cc1OC,-8.7*,-8,5,0.38,1.5,0.032
O=C1c2cccnc2C(=O)N1C1CCCCC1,0.77,14,-9,0.48,-0.13,0.53
O=C(c1cn(-c2ccccc2)nc1-c1ccncc1)n1nnc2ccccc21,12*,-3,6,0.73,-1.5,-0.43
CCOC(=O)CCc1c(C)nc2c(c(C)nn2C(C)(C)C)c1C,.,4,11,0.45,2.6*,0.29
CC1=CC(C)(C)N2C(=O)C3(SCC(=O)N3c3ccc(O)cc3)c3cc(C)cc1c32 (stereo not drawn),-0.019,3,2,-1.2,0.55,1.3
